Active and inactive are the calls of the source. The calls are words filed in the database; no cut-off is given here.
Key:
[1] = system: Blood; experiment: Inhibition of PGE2 production in LPS-stimulated human whole blood; type: functional, tissue-based
[2] = target: T1, Prostaglandin E synthase (Homo sapiens, UniProt O14684); experiment: Displacement of [3H]PGH2 from human recombinant PGES1 expressed in CHOK1 cells; type: cell-based, CHO-K1
T1 sequence (O14684 whole entry): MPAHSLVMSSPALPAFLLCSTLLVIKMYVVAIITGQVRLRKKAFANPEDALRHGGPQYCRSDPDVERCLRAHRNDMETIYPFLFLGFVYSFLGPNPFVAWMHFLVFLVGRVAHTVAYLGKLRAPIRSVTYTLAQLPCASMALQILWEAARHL

[3] = Half life in rat at 5 mg/kg, iv administered as single dose; type: ADME, organism-based; design: dose 5 mg/kg, route intravenous; conditions: in vivo
[4] = Oral bioavailability in rat at 20 mg/kg administered as single dose; type: ADME, organism-based; conditions: in vivo
[5] = Metabolic stability in rat liver hepatocytes assessed as compound remaining after 2 hrs; type: ADME, cell-based, Hepatocyte; conditions: read-out: Stability
Procedure, shortened: (§1)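 Compound incubated with hepatocytes (rat or human) for 2 h at 37 °C; read-out is % parent compound remaining; values are means of at least two experiments.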

[6] = Metabolic stability in human liver hepatocytes assessed as compound remaining after 2 hrs; type: ADME, cell-based, Hepatocyte; conditions: read-out: Stability; procedure, shortened: as §1
[7] = Inhibition of PGES1 in guinea pig whole blood; type: tissue-based; conditions: Cavia porcellus
[8] = target: Prostaglandin E synthase 2 (Homo sapiens, UniProt Q9H7Z7); experiment: Inhibition of human PGES2
Chain of Prostaglandin E synthase 2 (Q9H7Z7 whole entry): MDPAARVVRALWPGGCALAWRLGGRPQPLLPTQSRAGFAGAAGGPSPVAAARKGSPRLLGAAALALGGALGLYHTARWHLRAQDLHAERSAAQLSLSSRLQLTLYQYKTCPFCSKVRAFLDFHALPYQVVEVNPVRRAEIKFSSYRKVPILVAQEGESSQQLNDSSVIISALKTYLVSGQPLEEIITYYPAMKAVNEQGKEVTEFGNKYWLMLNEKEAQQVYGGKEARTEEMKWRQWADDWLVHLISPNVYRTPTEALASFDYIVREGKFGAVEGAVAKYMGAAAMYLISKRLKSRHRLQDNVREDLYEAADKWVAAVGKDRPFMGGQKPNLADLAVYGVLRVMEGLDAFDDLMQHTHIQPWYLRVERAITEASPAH

[9] = target: T2, Thromboxane-A synthase (Homo sapiens, UniProt P24557); experiment: Inhibition of TX synthase
T2 sequence (P24557 whole entry): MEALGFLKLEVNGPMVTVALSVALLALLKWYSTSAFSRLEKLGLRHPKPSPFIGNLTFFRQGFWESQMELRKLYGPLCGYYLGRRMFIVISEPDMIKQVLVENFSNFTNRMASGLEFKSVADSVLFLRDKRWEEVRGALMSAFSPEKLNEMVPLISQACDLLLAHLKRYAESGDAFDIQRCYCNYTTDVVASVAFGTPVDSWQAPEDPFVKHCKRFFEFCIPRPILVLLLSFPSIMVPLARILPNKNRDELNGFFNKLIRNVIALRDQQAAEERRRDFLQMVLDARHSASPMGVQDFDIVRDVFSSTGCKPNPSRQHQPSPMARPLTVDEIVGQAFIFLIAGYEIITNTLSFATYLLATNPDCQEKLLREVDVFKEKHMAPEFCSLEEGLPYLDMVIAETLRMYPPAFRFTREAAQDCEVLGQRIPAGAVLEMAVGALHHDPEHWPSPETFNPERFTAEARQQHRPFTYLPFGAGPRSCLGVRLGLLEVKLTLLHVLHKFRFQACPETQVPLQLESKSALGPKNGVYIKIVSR

[10] = system: A549; experiment: Inhibition of PGF2alpha production in human A549 cells in presence of 50% fetal bovine serum; type: functional, cell-based
[11] = system: Blood; experiment: Inhibition of TXB2 production in LPS-stimulated human whole blood; type: functional, tissue-based
[12] = system: Cavia porcellus; experiment: Analgesic activity against LPS-induced thermal hyperalgesia in po dosed Hartley guinea pig assessed as decrease in paw withdrawal latency administered 1 hr before LPS challenge measured after […]; type: functional
[13] = system: Blood; experiment: Inhibition of PGI2 production in LPS-stimulated human whole blood; type: functional, tissue-based
[14] = system: Blood; experiment: Inhibition of PGD2 production in LPS-stimulated human whole blood; type: functional, tissue-based
[15] = Half life in monkey; type: ADME, organism-based, Macaca mulatta; conditions: rhesus monkey, in vivo
[16] = system: Blood; experiment: Inhibition of TXA2 production in human whole blood; type: functional, tissue-based
[17] = Tmax in rat at 20 mg/kg; type: ADME, organism-based; design: dose 20 mg/kg; conditions: in vivo
[18] = target: T1, Prostaglandin E synthase; experiment: Inhibition of mPGES1 in IL-1-beta-stimulated human A549 cells assessed as blockade of PGH2 to PGE2 conversion in presence of 50% fetal bovine serum; type: cell-based

SMILES | IC50 [1] | IC50 [2] | half-life [3] | also measured
N#Cc1cccc(C#N)c1-c1nc2c3ccc(Cl)cc3c3cc(C#Cc4cccnc4)ccc3c2[nH]1 | 530 nM | – | – | –
CC(C)(O)Cc1ccc2c(c1)c1cc(OCCC3CC3)ccc1c1nc(-c3c(C#N)cccc3C#N)[nH]c21 | 220 nM | 0.9 nM | 1.6 h | bioavailability [4]: 76%
CC(C)(O)C#Cc1ccc2c(c1)c1cc(C#CC3CC3)ccc1c1nc(-c3c(C#N)cccc3C#N)[nH]c21 | 76 nM | 1 nM | 40 h | –
CC(C)(O)Cc1ccc2c(c1)c1cc(OCCCC(F)(F)F)ccc1c1nc(-c3c(C#N)cccc3C#N)[nH]c21 | 250 nM | 1 nM | 3.3 h | bioavailability [4]: 85%; remaining at 2 h [5]: 92%; remaining at 2 h [6]: 98%
CC(C)CCOc1ccc2c(c1)c1cc(CC(C)(C)O)ccc1c1[nH]c(-c3c(C#N)cccc3C#N)nc21 | 150 nM | – | 4.8 h | bioavailability [4]: 46%; remaining at 2 h [5]: 8%; remaining at 2 h [6]: 30%
CS(=O)(=O)c1ccc(-c2ccc3c(c2)c2cc(Cl)ccc2c2nc(-c4c(C#N)cccc4C#N)[nH]c32)cc1 | 410 nM | – | – | –
N#CCCCOc1ccc2c(c1)c1cc(Cl)ccc1c1nc(-c3c(C#N)cccc3C#N)[nH]c21 | 380 nM | – | – | –
CC(C)(O)C#Cc1ccc2c(c1)c1cc(Cl)ccc1c1nc(-c3c(C#N)cccc3C#N)[nH]c21 | 200 nM | – | 20 h | remaining at 2 h [5]: 97%; remaining at 2 h [6]: 97%; IC50 [7]: 100 nM; IC50 [8]: > 30000 nM; IC50 [9]: 800 nM; IC50 [10]: > 40000 nM; IC50 [11]: > 40000 nM; ED50 [12]: 30 mg/kg; Activity [13]: inactive; Activity [14]: inactive
N#Cc1cccc(C#N)c1-c1nc2c3ccc(Cl)cc3c3ccccc3c2[nH]1 | – | – | 1.5 h | remaining at 2 h [6]: 90%; IC50 [7]: 100 nM; IC50 [8]: > 30000 nM; IC50 [10]: > 40000 nM; ED50 [12]: 100 mg/kg; half-life [15]: 1.3 h
CC(C)(O)Cc1ccc2c(c1)c1cc(OCCC3CC3)ccc1c1nc(-c3c(C#N)cc(F)cc3C#N)[nH]c21 | 140 nM | – | – | IC50 [10]: > 40000 nM; IC50 [11]: > 40000 nM; ED50 [12]: 14 mg/kg; Activity [13]: inactive; Activity [14]: inactive; Activity [16]: inactive
CC(C)COc1ccc2c(c1)c1cc(CC(C)(C)O)ccc1c1nc(-c3c(C#N)cccc3C#N)[nH]c21 | 290 nM | 3 nM | 1.3 h | bioavailability [4]: 30%
CC(C)(O)CCc1ccc2c(c1)c1cc(Cl)ccc1c1nc(-c3c(C#N)cccc3C#N)[nH]c21 | 200 nM | – | 14 h | –
N#Cc1cccc(C#N)c1-c1nc2c3ccc(Cl)cc3c3cc(OCCn4cccc4)ccc3c2[nH]1 | 380 nM | – | – | –
CC(C)(O)Cc1ccc2c(c1)c1cc(Cl)ccc1c1nc(-c3c(C#N)cccc3C#N)[nH]c21 | 250 nM | 2 nM | 8.4 h | Tmax [17]: 1 h
CC(C)(O)Cc1ccc2c(c1)c1cc(OCCC3CC3)ccc1c1[nH]c(-c3c(C#N)cc(F)cc3C#N)nc21 | – | – | 2.3 h | bioavailability [4]: 68%; remaining at 2 h [5]: 68%; remaining at 2 h [6]: 81%; IC50 [8]: > 30000 nM; IC50 [9]: 30000 nM
N#Cc1cccc(C#N)c1-c1nc2c3ccc(Cl)cc3c3cc(C#CC4(O)CCCC4)ccc3c2[nH]1 | 260 nM | – | – | –
N#Cc1cccc(C#N)c1-c1nc2c3ccc(Cl)cc3c3cc(C#Cc4ccncc4)ccc3c2[nH]1 | 390 nM | – | – | –
CC(=O)c1ccc2c(c1)c1cc(C(C)=O)ccc1c1[nH]c(-c3c(F)cccc3Cl)nc21 | – | 122 nM | – | IC50 [18]: > 50000 nM
CCc1ccc2c(c1)c1cc(C#CC(C)(C)O)ccc1c1[nH]c(-c3c(C#N)cccc3C#N)nc21 | 370 nM | 1 nM | 7 h | –
CC(C)(O)Cc1ccc2c(c1)c1cc(OCC3CC3)ccc1c1nc(-c3c(C#N)cccc3C#N)[nH]c21 | 350 nM | 3 nM | 5.5 h | bioavailability [4]: 36%; remaining at 2 h [6]: > 99%
COCC#Cc1ccc2c(c1)c1cc(Cl)ccc1c1nc(-c3c(C#N)cccc3C#N)[nH]c21 | 1100 nM | – | – | –
CC(C)(O)c1ccc2c(c1)c1cc(Cl)ccc1c1nc(-c3c(C#N)cccc3C#N)[nH]c21 | 1400 nM | – | – | –
CS(=O)(=O)c1ccc2c(c1)c1cc(Cl)ccc1c1nc(-c3c(C#N)cccc3C#N)[nH]c21 | > 10000 nM | – | – | –
